In the library only some 5% were active in any assay of this set; here they are far more common.
CHOP UPR activ: apoptotic UPR (CHOP) activation | hit rate 0.34% among 330,000 | AID 449763 | activation, % at 10 µM | CHO-CHOP luciferase reporter, luminescence; percent of tunicamycin response over DMSO baseline;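 active = at 10 µM dose, activation of 40% or more, normalized to positive control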;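 also: 100% = tunicamycin at 10 µg/mL and 0% = DMSO alone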
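Assay system: CHO cells with stable CHOP pathway luciferase reporter; Buffer or medium: F12 plus 10% serum; Times: 16-18 h cell attachment, then 6 h compound exposure, 37 °C; Signal: luciferase luminescence; Read-out basis: percent activation relative to tunicamycin control; Control set: tunicamycin high control, DMSO low control.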
Mdm2 MdmX PPI: human Mdm2/MdmX binding inhibition | O15151+Q00987 | SaOS-2 split-luciferase Mdm2/MdmX complementation, luminescence | inhibition, % at 8 µM | hit rate 3% among 330,000;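 active = inhibition of at least 50% at 8 µM in the primary screen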
Target sequence (O15151 whole entry, looked up): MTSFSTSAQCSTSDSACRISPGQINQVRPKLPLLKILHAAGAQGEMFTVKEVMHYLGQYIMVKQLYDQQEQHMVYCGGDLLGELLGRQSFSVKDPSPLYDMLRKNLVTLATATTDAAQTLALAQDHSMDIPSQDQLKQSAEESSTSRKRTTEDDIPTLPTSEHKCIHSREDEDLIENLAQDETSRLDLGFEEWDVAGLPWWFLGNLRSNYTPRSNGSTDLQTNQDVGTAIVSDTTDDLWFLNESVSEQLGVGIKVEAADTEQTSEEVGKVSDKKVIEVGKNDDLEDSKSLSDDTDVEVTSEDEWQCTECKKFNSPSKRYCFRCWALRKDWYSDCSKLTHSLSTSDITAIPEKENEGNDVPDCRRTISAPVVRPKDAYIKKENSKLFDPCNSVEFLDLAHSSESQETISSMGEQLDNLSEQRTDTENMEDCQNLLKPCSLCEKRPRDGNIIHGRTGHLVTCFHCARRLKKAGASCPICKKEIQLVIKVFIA
Target sequence (Q00987 whole entry, looked up): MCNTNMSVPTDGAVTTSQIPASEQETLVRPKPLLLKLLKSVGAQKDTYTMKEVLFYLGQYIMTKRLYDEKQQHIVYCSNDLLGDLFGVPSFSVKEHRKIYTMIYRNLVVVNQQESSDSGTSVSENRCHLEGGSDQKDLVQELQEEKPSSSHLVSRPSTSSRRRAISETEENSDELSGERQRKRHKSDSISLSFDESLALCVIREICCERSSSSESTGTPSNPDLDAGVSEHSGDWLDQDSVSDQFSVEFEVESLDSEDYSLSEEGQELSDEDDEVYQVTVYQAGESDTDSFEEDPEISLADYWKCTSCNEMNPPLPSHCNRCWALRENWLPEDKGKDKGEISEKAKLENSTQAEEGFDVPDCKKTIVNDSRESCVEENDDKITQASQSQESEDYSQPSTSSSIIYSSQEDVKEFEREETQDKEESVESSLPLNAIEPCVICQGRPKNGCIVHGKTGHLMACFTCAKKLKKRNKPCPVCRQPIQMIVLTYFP
XBP1 UPR activ: activators of adaptive arm of unfolded protein response (XBP1) | CHO-XBP1 luciferase reporter, IRE1-XBP1 UPR activation, luminescence; percent of tunicamycin response, DMSO as zero | activation, % at 20 µM | hit rate 0.33% among 330,000 | AID 463104;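 active = versus positive control, 20 µM dose yields 30% or more activation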;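 also: 100% = tunicamycin at 10 µg/mL and 0% = DMSO only wells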
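assay system = CHO-XBP1 luciferase reporter cells | amount = 1000 cells/well | buffer or medium = F12 plus 10% FBS | compound dosing = single point, 20 µM final compound, 1% DMSO | incubation = 16-18 h cell attachment at 37 °C, then 6 h compound exposure | detection = Steady-Glo luminescence read | controls = tunicamycin 10 µg/mL and vehicle-only wells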
CSC inhib: blocks cancer stem cells; cancer stem cell-like cells viability, luminescence; inhibition, % at 7.5 µM; hit rate 1.1% among 300,000; AID 2717; in the data active = inhibition above about 75%; tested in HMLE shEcad cells
Beta cell apopt: beta cell apoptosis inhibition. INS-1E cytokine-induced death, ATP luminescence, 48 h; percent of positive-control rescue, neutral wells zero. hit rate 0.8% among 300,000. protection from apoptosis, % (test concentration not listed). AID 435005;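 active = Every replicate reaches about 75%, or at least half do and their mean reaches it too, limit read from the data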;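 also: 0% = cytokine-treated negative control wells and 100% = positive control rescue; higher means more ATP so stronger rescue from cytokine killing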
T cruzi inh: T. cruzi replication inhibition | T. cruzi beta-gal in NIH3T3, luminescence, 90 h | inhibition, % (concentration not given with the values) | hit rate 1.4% among 300,000 | AID 1885;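 active = mean inhibition across valid replicates above about 55%, limit read from the data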;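 also: signal also drops with host cell toxicity which is not excluded here; 0% = plate median of DMSO wells and 100% = zero luminescence signal; higher percent means less beta-gal luminescence so fewer parasites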
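Test system: β-gal T. cruzi (Tulahuen C4) inside NIH/3T3 cells / Quantity: 5,000 cells/well / Measured by: luminescence from GalScreen with 0.05% NP40, read after 60 min / Medium: DMEM plus 2% FBS / Measure: parasite load inhibition, % / Reagent: Tulahuen C4 trypomastigotes, 5000/well / Schedule: co-culture of at least 90 h after 3 h attachment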
An asterisk follows results filed as active; . = not tested or not shown.

SMILES	CHOP UPR activ	Mdm2 MdmX PPI	XBP1 UPR activ	CSC inhib	Beta cell apopt	T cruzi inh
CCCCC1CCC(C(=O)OCC(=O)N(CCOC)c2c(N)n(Cc3ccccc3)c(=O)[nH]c2=O)CC1 (centres undefined)	3.4	7.3	1.2	0.1	-6.3	8.5
COc1ccc(NC(=O)c2cccc(-c3ccc(O)cc3)c2)cn1	3.1	37.2	2.5	85.6*	8.8	-3.2
O=C(/C(N=Nc1cccc(C(F)(F)F)c1)=C(/O)c1cccs1)C(F)(F)F	1.2	40.0	4.0	139.6*	23.3	10.2
Cc1cccc2cc(C(c3nnnn3C(C)(C)C)N(Cc3ccco3)CC3CCCO3)c(=O)[nH]c12 (centres undefined)	-0.9	6.7	-2.6	-7.6	-6.3	3.1
CCOc1ccc(/C=C/C(=O)Nc2ccc(C(N)=O)cc2)cc1OC	2.3	-8.6	1.0	-11.3	9.1	-1.6
Oc1ccc(-c2nccc(-c3ccc(Cl)cc3Cl)n2)cc1	2.1	11.0	1.8	-15.9	-0.6	79.0*
Cc1cc(C)cc(NC(=O)CSc2nc3nc(C)cc(C)n3n2)c1	-1.2	9.3	1.5	-5.8	0.0	.
COc1cc(/C=C2/SC(=S)N(Cc3ccccc3)C2=O)ccc1OCC(=O)O	2.2	31.1	-5.6	20.1	-5.5	-2.2
OC(COc1ccc(OCC(O)CN2CCN(Cc3ccccc3)CC2)cc1)CN1CCN(Cc2ccccc2)CC1 (centres undefined)	1.9	32.6	-0.7	0.3	18.8	65.2*
COc1ccc(NC(=O)c2cc3ccc(O)cc3o/c2=N\O)cc1	5.6	-28.3	-1.3	75.4*	.	-7.0
Cc1c(C(=O)N2CCN(c3ccc([N+](=O)[O-])cc3)CC2)oc2ccccc12	-1.5	10.2	-4.7	.	10.5	.
C/C(CCN1CCc2nc(-c3ccccc3)c(-c3ccccc3)cc2C1)=N\O[C@@H](C)c1cc(-c2c(C)cc(C)cc2C)no1	1.9	32.6	-0.6	78.3*	35.5	27.5
CCCN(CCC)CCNC(=O)C1(O)c2ccccc2NC(=O)N1c1cccc(OC)c1 (centres undefined)	-0.5	10.4	-0.8	3.2	-10.2	2.3
NNC(=O)c1nn(-c2ccc(Cl)cc2)cc1O	-1.1	13.0	-3.1	-9.4	74.6*	15.1
CCC(C)NCCOCCOc1ccc(F)cc1 (centres undefined)	-1.2	3.2	1.2	4.8	-7.6	55.0*
C#CCn1c(=NC(=O)c2ccc(S(=O)(=O)N3CCCc4ccccc43)cc2)sc2cc(S(N)(=O)=O)ccc21	2.8	15.4	-1.8	.	0.8	55.5*
O=C(CN1CC[n+]2c(-c3cccs3)csc21)c1ccc(-c2ccccc2)cc1	-1.4	4.1	0.0	1.5	110.6*	3.5
COc1cccc(COC(=O)c2cc(=O)[nH]c3ccc(S(=O)(=O)N4CCOCC4)cc23)c1OC	2.2	0.0	3.2	.	-5.0	-8.3
Cc1ccc(-c2nnc(N3CCC(C)CC3)c3ccccc23)cc1C	2.0	45.0	7.4	96.4*	10.3	53.0
CCCOC(=O)/C(C(N)=NCc1ccccc1)=C(\O)OCCC	0.0	1.8	0.1	45.5	109.4*	33.7
Oc1ccc(N2CCN(c3ncnc4sc(-c5ccccc5)cc34)CC2)cc1	.	.	.	.	.	58.3*
COc1ccc(/C=C2\SC(=S)N(CCC(=O)NC3C=CS(=O)(=O)C3)C2=O)cc1 (centres undefined)	1.5	29.2	-0.4	2.3	-11.6	-35.0
COC(=O)NC(=S)Nc1ccc(Oc2ccc(Cl)cc2Cl)c(Cl)c1	-0.2	42.6	6.3	.	2.8	61.6*
CCOC(=O)c1sc2nc(C)cc(C)c2c1N	1.1	-32.7	7.1	-7.8	-0.5	14.4
Clc1cc(/C=N\NC2=NCCN2)cc(Cl)n1	1.1	24.2	0.5	-16.3	-7.0	69.8*
SMILES	CHOP UPR activ	Mdm2 MdmX PPI	XBP1 UPR activ	CSC inhib	Beta cell apopt	T cruzi inh
C=CCOC(=O)C(C#N)c1nc2ccccc2nc1N1CCN(Cc2ccc3c(c2)OCO3)CC1 (centres undefined)	-0.4	24.5	-4.0	38.0	-3.3	57.2*
CCCCOCCCNc1ncnc2c1[nH]c1ccccc12	8.3	25.2	0.4	25.6	113.5*	24.0
O=C(NCCc1cn2ccccc2n1)C1CCCCC1	4.0	-10.2	2.7	-15.1	-3.6	-12.2
O=C(Nc1ncn[nH]1)c1ccc(Cl)c(Cl)c1	3.2	-5.3	3.6	.	.	.
O=C1c2cccc3c([N+](=O)[O-])ccc(c23)C(=O)N1Cc1cccnc1	.	.	.	.	.	84.9*
O=C1N=c2ccc(Br)cc2=C1c1sc(=S)n(NS(=O)(=O)c2ccccc2)c1O	-1.5	18.0	-0.7	17.5	-1.0	-2.0
CCCCCCCCNCCS(=O)(=O)NN1CCOCC1	0.9	5.3	4.1	.	.	.
CNc1ccccc1C(C)(C)c1cc(-c2cc(C)cc(C)c2)no1	0.0	7.7	-1.4	97.0*	3.3	10.7
CCN(CC)c1ccc(/C=C(\C#N)c2ccccn2)cc1	-4.6	-51.0	-4.2	77.6*	28.2	16.2
CCCCCCCc1ccc(-c2ccc(O)cc2)nc1	7.5	-59.9	1.7	85.0*	-2.1	40.8
CCOC(=O)c1sc(NC(=O)c2ccncc2)c(C#N)c1C	-1.6	10.1	0.0	-1.5	9.6	-6.7
COc1cccc(-c2nc(-c3ccc(NC(=O)c4cccnc4)cc3)no2)c1	5.5	27.9	5.1	17.6	114.0*	-1.0
Cc1cc(C)n(CC(=O)O)c(=O)c1[N+](=O)[O-]	0.8	-26.0	1.8	.	-1.5	.
CC(C)CN(C(=O)C(C)N1C(=O)c2ccccc2C1=O)c1c(N)n(Cc2ccccc2)c(=O)[nH]c1=O (centres undefined)	0.7	-19.6	-0.4	-9.2	.	3.2
O=[N+]([O-])c1ccc(/C=N/Nc2nc(N3CCCC3)nc(N3CCCC3)n2)o1	-0.7	17.5	-2.3	-11.3	1.3	64.0*
COC(=O)c1ccc(-n2nnnc2SCC(=O)Nc2cc(OC)ccc2OC)cc1	-2.3	-9.2	-4.0	-12.8	2.6	15.3
Cc1ccc(NC(=O)N(Cc2cccnc2)Cc2ccco2)cc1C	2.1	21.3	-1.6	0.5	-6.0	67.2*
Fc1ccc(C2C3=C(Nc4ncnn42)c2ccccc2OC3c2ccncc2)cc1 (centres undefined)	2.2	17.4	1.0	-7.6	2.6	9.0
O=C(NCC(c1cccnc1)N1CCN(c2ccccc2F)CC1)OCc1ccccc1 (centres undefined)	-1.4	-10.2	-1.4	20.0	3.7	56.3*
COCCOc1cc(-n2ccnc2SC)c(Cl)cc1Cl	-1.6	6.8	0.9	-1.3	.	-2.0
C=CCCC(=O)Nc1nc(C)c(-c2csc(Nc3cc(Cl)ccc3OC)n2)s1	2.2	28.9	-2.3	29.2	-6.9	-4.6
Cc1cccc(CN2CCSCC2)c1	-0.1	3.1	-3.2	3.6	-3.2	-11.9
CCC(=O)c1ccc(OCC(O)CNC(C)c2ccccc2)cc1 (centres undefined)	0.1	10.9	0.6	-5.0	0.7	5.5

Screening results (PubChem BioAssay)
